Test results taken from publication PMC4111403 (Journal of Medicinal Chemistry, 2014).
Values belong to the compound of their own block, whether it stands above or below them.

How the values were obtained:
tau transgenic (Tg) mice = settings: tau Tg mice with brain stem and spinal cord tau pathology ref 5; cited from earlier work
[1] = tested on: Pgp-expressing cancer cell lines; settings: cited from earlier work
human Pgp = human Pgp (Homo sapiens, UniProt P08183); assay: Pgp-interaction assay; assay type: cell-based; settings: NCI/ADR-RES cells
Chain of human Pgp (P08183 whole entry): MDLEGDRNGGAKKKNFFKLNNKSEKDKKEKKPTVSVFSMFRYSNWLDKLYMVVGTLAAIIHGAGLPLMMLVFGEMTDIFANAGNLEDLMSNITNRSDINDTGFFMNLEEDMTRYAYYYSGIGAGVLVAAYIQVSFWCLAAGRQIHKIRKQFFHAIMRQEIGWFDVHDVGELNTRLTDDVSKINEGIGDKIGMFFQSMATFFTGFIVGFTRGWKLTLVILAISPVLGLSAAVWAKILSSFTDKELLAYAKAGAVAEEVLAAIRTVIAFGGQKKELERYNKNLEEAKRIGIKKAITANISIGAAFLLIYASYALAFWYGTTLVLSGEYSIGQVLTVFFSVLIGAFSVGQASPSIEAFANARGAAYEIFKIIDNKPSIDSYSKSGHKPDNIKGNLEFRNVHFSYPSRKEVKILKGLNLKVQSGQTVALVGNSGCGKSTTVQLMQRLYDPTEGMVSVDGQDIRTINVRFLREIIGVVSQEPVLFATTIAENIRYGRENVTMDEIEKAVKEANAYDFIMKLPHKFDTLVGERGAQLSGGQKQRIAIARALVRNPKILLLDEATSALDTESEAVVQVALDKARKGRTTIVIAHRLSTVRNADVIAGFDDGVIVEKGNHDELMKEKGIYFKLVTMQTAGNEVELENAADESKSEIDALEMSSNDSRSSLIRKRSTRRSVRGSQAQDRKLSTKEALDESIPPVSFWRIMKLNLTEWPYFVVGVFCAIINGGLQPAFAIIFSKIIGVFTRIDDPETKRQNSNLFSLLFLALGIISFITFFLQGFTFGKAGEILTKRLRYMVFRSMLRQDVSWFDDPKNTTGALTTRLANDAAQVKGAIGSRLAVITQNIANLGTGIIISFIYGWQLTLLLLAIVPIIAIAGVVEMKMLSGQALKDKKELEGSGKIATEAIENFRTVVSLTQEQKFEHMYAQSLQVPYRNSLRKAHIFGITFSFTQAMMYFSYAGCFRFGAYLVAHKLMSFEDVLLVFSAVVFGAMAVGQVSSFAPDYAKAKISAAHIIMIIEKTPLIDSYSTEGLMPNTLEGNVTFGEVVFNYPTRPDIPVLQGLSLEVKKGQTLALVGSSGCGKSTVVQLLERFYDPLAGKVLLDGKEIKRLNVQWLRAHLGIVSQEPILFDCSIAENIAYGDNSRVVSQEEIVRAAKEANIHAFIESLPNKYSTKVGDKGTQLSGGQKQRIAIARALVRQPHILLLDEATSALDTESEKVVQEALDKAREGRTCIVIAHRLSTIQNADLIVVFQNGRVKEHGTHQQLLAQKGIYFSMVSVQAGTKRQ

[2] = 16 h brain and plasma PK study after ip dosing; assay type: in vivo, CD1 mice; settings: for brain penetration / BBB permeability: mouse, ip dosing; for half-life: CD1, mouse, ip, 5 mg/kg
Summary of the method: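 2-month-old CD1 mice (20 g average). Plasma from EDTA-collected blood spun 4500g, 10 min, 4 °C; brain hemispheres sonicated in 10 mM ammonium acetate pH 5.7 (1:2 w/v). Acetonitrile-precipitated supernatants quantified by LC–MS/MS (positive ESI, MRM) against spiked-matrix standards 0.005–5 μM.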

[3] = tested on: acetylated α-tubulin (AcTub) in QBI293 cells; assay: QBI293 cell AcTub; assay type: cell-based; settings: for increase of cellular AcTub (words, Figure 2): compared with 1; for activity in AcTub assay: 1 μM
Summary of the method: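 QBI293 cells are an HEK293 derivative. Tubulin acetylation, which occurs on polymerized tubulin, serves as the cellular read-out of MT stabilization. Test compounds were run at 0.1 or 1 μM. AcTub was expressed relative to vehicle-treated cells and to a 0.1 μM reference MT-stabilizer positive control. Significance was assessed by two-tailed t-test.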

QBI293 cells = assay: AcTub immunofluorescence of QBI293 cells; assay type: cell-based; settings: 4 h incubation; 2 at 100 nM, colchicine at 1 μM
β-tubulin = β-tubulin ref 28; cited from earlier work
[4] = Brain and plasma levels 2 h after oral administration; assay type: in vivo, mice; settings: 2 h after oral administration of 10 mg/kg
Summary of the method: (§1)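 Dosing in 2-month-old CD1 mice (20 g average). Brain hemispheres homogenized by sonication in 10 mM ammonium acetate pH 5.7 (1:2 w/v); plasma from EDTA blood centrifuged 4500g, 10 min, 4 °C. Samples precipitated with acetonitrile, spun 15 000g, then analysed by UPLC–MS/MS with positive ESI and MRM. Quantified against brain- and plasma-matrix standard curves spanning 0.005–5 μM.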

[5] = tested on: AcTub levels in brain homogenates; assay: Brain pharmacodynamic effect: AcTub levels in brain homogenates; assay type: in vivo, WT mice; settings: 1 mg/kg daily ip for 4 or 6 days, n = 3
[6] = Brain and plasma compound concentration 1 h after ip injection; assay type: in vivo, CD1 mice; settings: 1 h after ip injection of 5 mg/kg, mouse
Summary of the method: as §1

[7] = tested on: acetylated α-tubulin (AcTub) in QBI293 cells; settings: 50–500 nM concentrations ref 8; cited from earlier work
[8] = tested on: AcTub levels in brain homogenates; settings: single ip injection 1–6 mg/kg, mice ref 4; cited from earlier work
Pgp transporter = settings: cited from earlier work
[9] = Unbound fraction in brain homogenate by equilibrium dialysis; assay type: in vitro ADME; settings: ratio of brain Fu values

Compound: CC(=O)O[C@H]1C(=O)[C@@]2(C)[C@H]([C@H](OC(=O)c3ccccc3)[C@]3(O)C[C@H](OC(=O)[C@H](O)[C@@H](NC(=O)c4ccccc4)c4ccccc4)C(C)=C1C3(C)C)[C@]1(OC(C)=O)CO[C@@H]1C[C@@H]2O [paclitaxel]
effect on neurodegenerative phenotype of tau Tg mice (tau transgenic (Tg) mice): improve the neurodegenerative phenotype

brain penetration / BBB permeability [2]: negligible brain penetration
Compound: CNCCCOc1cc(F)c(-c2c(Cl)nc3ncnn3c2N[C@@H](C)C(F)(F)F)c(F)c1 [Compound 2, (S)-5-Chloro-6-(2,6-difluoro-4-(3-(methylamino)propoxy)phenyl)-N-(1,1,1-trifluoropropan-2-yl)[1,2,4]triazolo[1,5-a]pyrimidin-7-amine]
activity against Pgp-expressing cancer cell lines [1]: active
effect on Pgp function (calcein-AM transport) (human Pgp): did not interfere appreciably with Pgp function
increase of cellular AcTub (words, Figure 2) [3]: significant increase
AcTub staining by immunofluorescence (QBI293 cells): large increase in AcTub-positive structures
competition for the taxane/epothilone binding site (β-tubulin): not to compete
effect on vinblastine binding (β-tubulin): did affect vinblastine binding

Compound: COc1cc2c(c(OC)c1OC)-c1ccc(OC)c(=O)cc1[C@@H](NC(C)=O)CC2 [colchicine]
AcTub staining by immunofluorescence (QBI293 cells): significant loss of AcTub staining

Compound: CC(C)Nc1c(-c2c(F)cc(F)cc2F)c(Cl)nc2nccnc12 [Compound 37, 6-Chloro-N-isopropyl-7-(2,4,6-trifluorophenyl)pyrido[2,3-b]pyrazin-8-amine]
activity in AcTub assay [3]: essentially inactive

brain penetration / BBB permeability [2]: can readily partition across the BBB
brain and plasma levels after oral dosing [4]: micromolar levels
Compound: C[C@H](Nc1nc(-c2cnccn2)nc(Cl)c1-c1c(F)cc(F)cc1F)C(F)(F)F [Compound 20, (S)-6-Chloro-2-(pyrazin-2-yl)-5-(2,4,6-trifluorophenyl)-N-(1,1,1-trifluoropropan-2-yl)pyrimidin-4-amine]
effect on Pgp function (calcein-AM transport) (human Pgp): did not interfere appreciably with Pgp function
increase of cellular AcTub (words, Figure 2) [3]: large increase
PD response: AcTub level in brain [5]: significant PD response

B/P (brain-to-plasma ratio) [6]: 0.12 ± 0.03
brain concentration [6]: 170 ± 10 nM
plasma concentration [6]: 1500 ± 500 nM
Compound: (S)-N-(3-(4-(5-Chloro-7-((1,1,1-trifluoropropan-2-yl)amino)[1,2,4]triazolo[1,5-a]pyrimidin-6-yl)-3,5-difluorophenoxy)propyl)pivalamide [Compound 16]
AcTub fold-change relative to vehicle control ([3]; compound at 1 μM): 2.4 ± 0.9 fold-change
AcTub fold-change relative to 0.1 μM 2 ([3]; compound at 1 μM, relative to positive control 0.1 μM 2): 0.7 ± 0.1 fold-change

Compound: Cc1nnc(Cl)c(-c2c(F)cc(F)cc2F)c1-c1ccc(Cl)s1 [Compound 7, 3-Chloro-5-(5-chlorothiophen-2-yl)-6-methyl-4-(2,4,6-trifluorophenyl)pyridazine, reference compound]
activity in AcTub assay [3]: essentially inactive

Compound: C/C1=C/C[C@@H](/C(C)=C/c2csc(C)n2)OC(=O)C[C@H](O)C(C)(C)C(=O)[C@H](C)[C@@H](O)[C@@H](C)CCC1 [Compound 1, epothilone D]
elevation of AcTub levels in cells [7]: significant elevation
elevation in AcTub levels in brain homogenates [8]: significant elevation
Pgp transporter inhibition (Pgp transporter): inhibitor of the Pgp transporter

Compound: C[C@H](Nc1c(-c2c(F)cc(OCCCN(C)C)cc2F)c(Cl)nc2ncnn12)C(F)(F)F [Compound 9, (S)-5-Chloro-6-(4-(3-(dimethylamino)propoxy)-2,6-difluorophenyl)-N-(1,1,1-trifluoropropan-2-yl)[1,2,4]triazolo[1,5-a]pyrimidin-7-amine]
effect on Pgp function (calcein-AM transport) (human Pgp): did not interfere appreciably with Pgp function
half-life ([2]; brain): > 2 h
half-life ([2]; plasma): > 2 h
brain penetration / BBB permeability [2]: relatively limited
increase of cellular AcTub (words, Figure 2) [3]: large increase
AcTub fold-change relative to vehicle control (numbers in parentheses) ([3]; compound at 0.1 μM): (2.0 ± 1.4) fold-change
brain Fu value of 9 relative to 20 [9]: ~3 fold
brain and plasma levels after oral dosing [4]: micromolar levels
PD response: AcTub level in brain [5]: significant PD response

Compound: 5-(4-Chlorophenyl)-6-methyl-4-(2,4,6-trifluorophenyl)pyridazin-3(2H)-one [Compound 6, reference compound]
activity in AcTub assay [3]: essentially inactive
AcTub fold-change relative to vehicle control ([3]; compound at 1 μM): 1.5 ± 0.8^ns fold-change
